Screening data as filed in PubChem BioAssay.
SENP6 inh: inhibitors of human SENP6 protease. Q9GZR1. Recombinant SENP6 catalytic domain, aminoluciferin luminescence. inhibition, % at 10 µM. actives 1.8% (n = 330,000);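 active = inhibition above about 50% at the single tested dose, limit read from the data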
SENP8 block-1: SENP8 (human) protease inhibition; recombinant SENP8, Nedd8 substrate fluorescence; AID 602440; inhibition, % at 20 µM; actives 0.64% (n = 360,000); in the data active = inhibition mostly above about 40%, no sharp cut-off; inactive = mostly below about 27%
SENP7 inh: inhibitors of human SENP7 protease; AID 434973; actives 1.5% (n = 330,000); recombinant SENP7, Z-RLRGG-aminoluciferin luminescence, 40 min; inhibition, % at 5 µM;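 active = inhibition above about 50% at the single test dose, limit read from the data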
SENP1 inh: SENP1 (human) catalytic domain inhibition | inhibition, % at 10 µM | AID 624204 | recombinant SENP1 catalytic domain, CyPet-SUMO1-YPet FRET cleavage | Q9P0U3 | actives 0.21% (n = 360,000);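 active = inhibition at least 30% at 10 µM, raw YFP signal under a set limit, fluorescence ratio 0.5 to 1.5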
Target sequence (Q9P0U3 419-644 limits assumed): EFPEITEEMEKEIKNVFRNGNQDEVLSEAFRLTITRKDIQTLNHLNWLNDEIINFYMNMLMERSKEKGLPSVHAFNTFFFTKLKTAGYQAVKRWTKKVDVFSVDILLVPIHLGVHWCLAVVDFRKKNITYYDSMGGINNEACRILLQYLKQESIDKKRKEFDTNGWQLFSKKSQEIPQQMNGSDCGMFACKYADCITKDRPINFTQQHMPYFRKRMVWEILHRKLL
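material = recombinant human SENP1 catalytic domain, His6-tagged | quantity = 20 pM enzyme | reagent = 25 nM SUMO1 FRET substrate | compound dosing = 10 µM single point, 0.5% DMSO | timing = 50 min enzyme reaction, room temperature, light-protected | detection = FRET, CFP and YFP emission | control set = no-enzyme low, enzyme-DMSO high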
Platelet DG rel: platelet dense granule release activity; human platelet-rich plasma, SFLLRN dense granule ATP release, luminescence; inhibition, %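 (compounds screened at 7.5 µM in platelet-rich plasma)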; actives 0.22% (n = 300,000);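 active = mean replicate score, as percent of positive control, at or above 50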
SENP8 block-2: blocks the human protease SENP8; Q96LD8; purified SENP8, Z-RLRGG-aminoluciferin cleavage, luminescence; inhibition, % at 10 µM; actives 1.2% (n = 330,000); in the data active = inhibition above about 50%
SENP8 conf: confirmation of human SENP8 protease inhibitors; AID 488912; actives 40% (n = 6,200); inhibition, % at 12.5 µM; shares compounds with SENP7 inh; Recombinant SENP8, Z-RLRGG-aminoluciferin luminescence, 60 min;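 active = mean inhibition across replicates above about 50%, limit read from the data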
SENP6 conf: human SENP6 inhibition, confirmed | shares compounds with SENP7 inh | recombinant SENP6, Z-RLRGG-aminoluciferin luminescence | inhibition, % at 12.5 µM | actives 58% (n = 6,200) | AID 488915
SENP7 confirm: confirmation of human SENP7 protease inhibitors; shares compounds with SENP7 inh; actives 69% (n = 6,200); recombinant SENP7, Z-RLRGG-aminoluciferin luminescence, 40 min; AID 488917; inhibition, % at 12.5 µM
Casp3 select: inhibits human caspase-3 in SENP selectivity test | shares compounds with SENP7 inh | purified caspase-3, Z-DEVD-aminoluciferin luminescence, 60 min | inhibition, % at 12.5 µM | actives 60% (n = 6,200);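 active = mean inhibition above about 50%, limit read from the data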
Target sequence (P42574 28-227 limits assumed): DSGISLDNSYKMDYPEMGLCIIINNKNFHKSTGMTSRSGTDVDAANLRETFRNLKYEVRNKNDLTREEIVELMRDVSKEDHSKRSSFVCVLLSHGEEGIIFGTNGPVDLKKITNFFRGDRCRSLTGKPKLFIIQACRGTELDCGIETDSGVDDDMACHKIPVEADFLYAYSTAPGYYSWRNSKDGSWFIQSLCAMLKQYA
SENP luc ctr: interferes with luciferase luminescence in SENP counter-screen; shares compounds with SENP7 inh; Pre-incubated SENP8/Z-RLRGG-aminoluciferin, luciferase luminescence interference; inhibition, % at 12.5 µM; actives 39% (n = 6,200); AID 488919;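 active = mean inhibition above about 50% when retested at one dose, limit read from the data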
Large screens that a line does not name were inactive (follow-up assays come after a bar, where shown). Compounds with a hit are over-represented: about 2.6% of the library has one in this group of screens.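 The calls were made as follows, unless noted: active = mean inhibition above about 50% in the one-dose retest (limit read from the data); inactive = the rest.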

c1ccc(-c2noc(-c3ccc4c(c3)OCO4)n2)nc1	SENP6 inh 98, Platelet DG rel 95, SENP8 block-2 98 | SENP8 conf inactive | SENP6 conf 97 | SENP7 confirm 103 | Casp3 select 98 | SENP luc ctr inactive
Cc1csc(N/N=C/c2ccc(O)c([N+](=O)[O-])c2)n1	SENP6 inh 68.7, SENP8 block-2 55.4 | SENP8 conf inactive | SENP6 conf 88.6 | SENP7 confirm inactive | Casp3 select inactive | SENP luc ctr inactive
CC(=O)c1cnc(Nc2cccc(Cl)c2Cl)s1	SENP6 inh 53 | SENP8 conf 62 | SENP6 conf 58 | SENP7 confirm 86 | Casp3 select 61 | SENP luc ctr inactive
COc1ccc(N/N=C(\C#N)C(N)=O)cc1	none
O=[N+]([O-])c1ccc(N2CCCC2)cc1NCc1ccccc1	none
CCc1ccn2cc(-c3ccc4c(c3)OCO4)nc2c1	SENP6 inh 96, SENP7 inh 97, Platelet DG rel 50, SENP8 block-2 94 | SENP8 conf 97 | SENP6 conf 98 | SENP7 confirm 102 | Casp3 select 96 | SENP luc ctr 96
CC(OC(=O)Cn1cnc2c1c(=O)n(C)c(=O)n2C)C(=O)Nc1ccc(Cl)cc1 (stereo not drawn)	none
O=C(Nc1ccccc1)Oc1ccc[nH]c1=O	SENP6 inh 74 | SENP8 conf inactive | SENP6 conf inactive | SENP7 confirm inactive | Casp3 select inactive | SENP luc ctr inactive
O=C(NC(=S)Nc1ccccc1C(=O)O)c1ccc2ccccc2c1	SENP6 inh 67 | SENP8 conf inactive | SENP6 conf inactive | SENP7 confirm inactive | Casp3 select inactive | SENP luc ctr inactive
COCCNC(=S)Nc1ccc2nsnc2c1	none
O=C(NC(=O)c1ccccc1)Nc1ccc(Cl)cn1	SENP7 inh 72 | SENP8 conf inactive | SENP6 conf inactive | SENP7 confirm inactive | Casp3 select inactive | SENP luc ctr inactive
O=C(O)c1ccc(OS(=O)(=O)c2ccc(Cl)s2)c(Cl)c1	SENP6 inh 56 (no result: Platelet DG rel) | SENP8 conf inactive | SENP6 conf inactive | SENP7 confirm 61 | Casp3 select 54 | SENP luc ctr 60
Nc1c(C(=O)NC2CCCC2)c2nc3ccccc3nc2n1/N=C/c1cccnc1	none
CCCCn1c(N)c(N(CCOC)C(=O)CSCc2ccc(C)cc2)c(=O)[nH]c1=O	none
Cc1ccc(NC(=O)c2cc3cccc([N+](=O)[O-])c3[nH]2)cc1	SENP6 inh 71, SENP7 inh 89, SENP8 block-2 56 | SENP8 conf 57 | SENP6 conf 63 | SENP7 confirm 96 | Casp3 select 66 | SENP luc ctr 55
Oc1ccc(-c2cn3cc(C(F)(F)F)ccc3n2)cc1	SENP6 inh 54.8 | SENP8 conf 57.5 | SENP6 conf 52.3 | SENP7 confirm 82.9 | Casp3 select 60.4 | SENP luc ctr 65.1
CCOC(=O)/C=C(\C)N1N=C(c2ccccc2)CC1c1ccccc1 (stereo not drawn)	SENP6 inh 51.9 | SENP8 conf inactive | SENP6 conf inactive | SENP7 confirm 75.4 | Casp3 select inactive | SENP luc ctr inactive
